HUVEC prolif 384: inhibitors of human endothelial cell proliferation; HUVEC proliferation, CellTiter-Glo luminescence, 72 h; stronger effect = lower value; AID 648; 86,000 compounds, 1.1% hits; viability, % at 10 µM (by protocol);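 active = viability at or below 30%; inactive = viability above 30%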;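 note: 100% = median luminescence of DMSO-only cell control wells on each plate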
HCT116 bCat-KO: beta-catenin-lacking colon tumor cell growth suppression. HCT116 beta-catenin knockout viability, CellTiter-Glo, 60 h; stronger effect = lower value. viability, % at 10 µM. 140,000 compounds, 1.5% hits;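 active = viability at or under a set limit, the compound median less 4 SD, cut at about 6% in these data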;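 note: 0% = Hyamine 1622 control at 20 µM and 100% = untreated cell control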
HCT116 PTEN-null: PTEN-deleted cell growth suppression; AID 827; HCT116 PTEN-null viability, CellTiter-Glo, 60 h; stronger effect = lower value; viability, % at 10 µM; 140,000 compounds, 1.2% hits;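 active = viability at or below a set limit, 4 SD under the median of all tested compounds, cut at about 3.7% in these data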;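 note: PTEN knockout HCT116 line with beta catenin targeted HCT116 as companion control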
H69AR inhibit: growth inhibitors of human H69AR lung tumor cells; H69AR lung tumor viability, ATP luminescence, 72 h; stronger effect = lower value; viability, % at 10 µM; 85,000 compounds, 6% hits; AID 598;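 active = viability at or below 40%; inactive = viability above 40%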;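 note: multidrug resistant small cell line overexpressing MRP-1 efflux transporter; 100% = mean luminescence of untreated control wells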
Fibroblast inh: blocks proliferation of human lung fibroblasts; LL 47 human lung fibroblast viability, ATP luminescence; stronger effect = lower value; viability, % at 10 µM; 85,000 compounds, 1.1% hits;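 active = viability at or below 50% in the single dose screen; inactive = viability above 50%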;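 note: compound exposure lasted 72 h before the ATP readout; 100% = median luminescence of untreated cell-only wells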
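Material: Human LL 47 lung fibroblast cells | Input: 1,150 cells/well | Buffer or medium: IMEM plus 15% FBS | Compound dosing: 0.1% DMSO in all compound wells | Times: Overnight cell rest, 72 h compound treatment at 37 °C | Signal: CellTiter-Glo luminescence measuring cellular ATP | Measure: % viability versus median cells-only luminescence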
* = called active by the depositor; · = no result given. This excerpt belongs to a sample that is enriched for hits.

SMILES	HUVEC prolif 384	HCT116 bCat-KO	HCT116 PTEN-null	H69AR inhibit	Fibroblast inh
CCCc1ccc(OCc2nc(-c3ccc(NC(=O)c4cccs4)cc3)no2)cc1	·	15	25	·	·
Cc1cc(C=O)c(C)n1-c1ccc(Oc2ccc([N+](=O)[O-])cn2)cc1	·	73	66	·	·
O=C(CSc1ccc(-c2ccc(Cl)cc2)nn1)Nc1ccc2c(c1)OCCO2	·	83	88	·	·
CCOC(=O)c1[nH]c(C)c(C(=O)Nc2ccc(Cl)cc2)c1C	101	90	94	91	102
CCOC(=O)c1c2ccc(OCC(=O)N/N=C/c3ccccc3C(F)(F)F)cc2n2ccccc12	·	1.5*	1.9*	·	·
Cc1cc(-c2csc(NC(=O)c3ccc(=O)n(C)n3)n2)c(C)n1CC1CCCO1 (stereo not drawn)	87	100	98	68	110
O=C(Cn1nc(Cl)nc1Cl)c1ccc2c(c1)OCCO2	83	80	95	38*	96
N#Cc1c(NC(=O)c2ccc(-c3ccccc3[N+](=O)[O-])o2)sc2c1CCCC2	·	91	89	·	·
O=C(/C=C/c1ccccc1F)c1ccoc1	·	5.3*	8	·	·
Cc1ccc(C(=O)N/C(=C\c2ccc(-c3cc(Cl)ccc3Cl)o2)C(=O)NCc2cccnc2)cc1	·	33	26	·	·
CC1=CC(C)=Nc2ccccc2N1	92	93	95	44	97
Cc1ccc(C(NC(=O)N2CCOCC2)C(Cl)Cl)cc1F (stereo not drawn)	·	94	93	·	·
NS(=O)(=O)c1ccc(CNC(=O)CCC2CCCCC2)cc1	·	106	106	·	·
CC1(C)Cc2c(c(N3CCOCC3)nc3snc(N)c23)CO1	58	1.9*	1.9*	95	3.5*
O=C(NCCCN1CCOCC1)c1c(O)c2cc(Br)cc(Br)c2[nH]c1=O	102	·	·	18*	100
C=CCn1c(SC(C)C(=O)NCc2ccc3c(c2)OCO3)nc2scc(-c3ccccc3)c2c1=O (stereo not drawn)	74	81	66	34*	94
CCOC(=O)c1sc(NC(=O)c2ccc(S(=O)(=O)N3CCCCC3)cc2)nc1-c1ccccc1	·	53	46	·	·
Nc1nc2ccccc2n1C(=O)CCc1ccccc1	85	71	68	26*	85
Cc1cc(NC(=O)CN2CC(C)OC(C)C2)n(-c2nc3ccccc3s2)n1 (stereo not drawn)	90	90	91	43	89
C=CC(=O)N1c2ccccc2Sc2ccc(NC(=O)OCC)cc21	46	73	78	26*	68
Cc1ccc(CN(CC(=O)NC2CCCC2)C(=O)CSc2nnc(COc3ccccc3)o2)cc1	48	91	83	16*	86
CCOC(=O)CNS(=O)(=O)c1cc(-c2n[nH]c(=O)c3ccccc23)ccc1C	99	88	97	87	102
C=CCn1c(SCC(=O)Nc2nc(C)cs2)nnc1C(NC(=O)c1ccccc1)C(C)C (stereo not drawn)	93	94	96	14*	100
Cc1ccccc1NC(=O)c1nc[nH]c1C(=O)NCc1ccccc1	77	96	98	49	95
COc1cccc(OC)c1/C(O)=C(\C#N)c1nc2ccccc2[nH]1	88	84	89	27*	91
SMILES	HUVEC prolif 384	HCT116 bCat-KO	HCT116 PTEN-null	H69AR inhibit	Fibroblast inh
Brc1ccccc1-c1nnc2sc(-c3ccc4c(c3)OCCO4)nn12	72	34	34	17*	87
COc1ccc(OCC(O)Cn2c(Br)nc3c2c(=O)[nH]c(=O)n3C)cc1 (stereo not drawn)	94	28	19	35*	98
COc1ccc(OC)c(/C=N/c2oc(-c3ccco3)c(-c3ccco3)c2C#N)c1	85	3.5*	5	43	94
c1ccc(CSc2nnc(-c3c[nH]c4ccccc34)o2)cc1	27*	72	63	97	106
O=C(CSc1nnnn1C1CCCCC1)NCc1ccccc1	100	91	88	92	101
CCOC(=O)c1cn(CC(=O)Nc2ccc(CC)cc2)nn1	87	91	89	87	100
Clc1cccc(Cl)c1Cn1cnc2c(N3CCCCCC3)ncnc21	64	58	62	71	83
CCOC(=O)Nc1ccc2c(c1)N(C(=O)N1CCN(C)CC1)c1ccccc1S2	69	85	86	103	83
CCC(=O)N1N=C(c2c(-c3ccccc3)c3cc(Cl)ccc3[nH]c2=O)CC1c1ccco1 (stereo not drawn)	·	58	46	·	·
Cc1ccc(/C=C/C(=O)c2ccccc2)cc1	79	0.9*	0.4*	85	49*
Clc1ccccc1-c1ccc(/C=N/n2cnnc2)o1	33	105	116	88	90
Cc1ccc(S(=O)(=O)N2CCCN(S(=O)(=O)c3ccc(C(F)(F)F)cc3)CC2)cc1	60	10	18	48	49*
O=C(C1=NNCC1c1ccc(Cl)cc1)C1CO1 (stereo not drawn)	·	2.2*	2.1*	·	·
CCOc1ccc2nc(-c3ccccc3)[nH]c2c1	58	12	16	24*	54
COc1ccc(/C=N/Nc2snc(SC)c2C#N)cc1OC	64	56	58	48	83
Cc1nn(C(=O)c2ccco2)c(C)c1CN1C(=O)c2ccccc2C1=O	100	106	100	111	97
COCCCNC(=O)CSC1=Nc2ccccc2C2=NC(Cc3c[nH]c4ccccc34)C(=O)N12 (stereo not drawn)	90	94	94	95	101
CC1Oc2ccccc2N(CC(=O)N2CCCc3ccccc32)C1=O (stereo not drawn)	97	97	85	93	101
COc1ccc(CN2C(=O)C(O)(CC(=O)c3ccc4c(c3)OCO4)c3ccccc32)cc1OC (stereo not drawn)	105	49	28	28*	105
O=C(NC1CCCC1)c1cnn2c(C(F)(F)F)cc(-c3ccc4c(c3)OCO4)nc12	28*	11	7	17*	84
CCN1CCCC1CNC(=O)C1CCN(Cc2nc(-c3cccc(Br)c3)oc2C)CC1 (stereo not drawn)	18*	4.7*	6	52	29*
Cc1sc2nc(CSc3nc4ccccc4c(=O)n3CCCN3CCOCC3)[nH]c(=O)c2c1C	60	42	32	9.8*	86
Cc1ccc(O)c(C(=O)c2cnc3c(c2)CN(C)C(=O)N3)c1	·	47	44	·	·
Nc1nnc(-c2cccnc2)s1	95	91	94	72	105
CCOc1ccc(C2Nc3ccc4ccccc4c3-c3c2c(=O)oc2ccccc32)cc1 (stereo not drawn)	·	2.7*	4	·	·
SMILES	HUVEC prolif 384	HCT116 bCat-KO	HCT116 PTEN-null	H69AR inhibit	Fibroblast inh
Cc1ccccc1Cn1c(=N)n(CC(=O)c2ccc([N+](=O)[O-])cc2)c2ccccc21	·	1.9*	1.4*	·	·
CCC(CO)[n+]1c(C)cc(/C=C2\Sc3ccccc3N2Cc2ccccc2)cc1C (stereo not drawn)	·	1.4*	1.6*	·	·
Cc1ccc(C(c2nnnn2C(C)(C)C)N2CCN(C3CCCC3)CC2)cc1 (stereo not drawn)	101	90	85	83	98
COc1ccc(CC(=O)Nc2ccc(-c3noc(-c4ccccc4OC)n3)cc2)cc1	26*	95	91	17*	66
CCc1ccc(-c2nc(CN3CCC(C(=O)N4CCN(c5ccccc5)CC4)CC3)c(C)o2)cc1	3.5*	2.0*	2.4*	1.2*	74
COc1ccc(C(=O)N2c3ccccc3C=CC2C#N)cc1 (stereo not drawn)	·	28	38	·	·
O=C(Nc1nc2ccc(S(=O)(=O)N3CCCCC3)cc2s1)C1CCCO1 (stereo not drawn)	78	55	53	100	98
O=C(Nc1ncc(S(=O)(=O)c2ccc([N+](=O)[O-])cc2)s1)c1cccc2ccccc12	·	43	40	·	·

Screening data as filed in PubChem BioAssay.
